Drawing on ChEMBL document CHEMBL1125029, “Chemical and biochemical studies of 2-propynylpyrrolidine derivatives. Restricted-rotation analogues of N-methyl-N-(1-methyl-4-pyrrolidino-2-butynyl)acetamide (BM-5)” (J Med Chem, 1990), this text covers Ratio and Ki for eight compounds.

The target of test [1] is T1, Muscarinic acetylcholine receptor M1 (Rattus norvegicus) (UniProt P08482).
T1 sequence (whole entry): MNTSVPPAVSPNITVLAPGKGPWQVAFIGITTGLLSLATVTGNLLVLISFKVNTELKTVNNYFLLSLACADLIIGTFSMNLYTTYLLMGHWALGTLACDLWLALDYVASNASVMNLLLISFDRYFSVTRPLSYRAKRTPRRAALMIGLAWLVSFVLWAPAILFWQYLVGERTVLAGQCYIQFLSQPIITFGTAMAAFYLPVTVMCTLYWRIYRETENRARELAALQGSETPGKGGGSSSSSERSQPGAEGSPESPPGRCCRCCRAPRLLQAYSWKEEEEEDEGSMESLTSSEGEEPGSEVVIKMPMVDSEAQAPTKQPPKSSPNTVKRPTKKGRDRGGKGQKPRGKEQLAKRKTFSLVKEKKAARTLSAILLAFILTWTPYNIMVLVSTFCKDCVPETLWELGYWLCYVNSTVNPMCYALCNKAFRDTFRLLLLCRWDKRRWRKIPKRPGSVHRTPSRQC
Description: Muscarinic 1 receptor agonistic activity as the selectivity ratio of Ki against [3H]-QNB to that of [3H]PZ. It is filed as functional.

Test [2] has as its target Muscarinic acetylcholine receptor. Description: Binding activity to the muscarinic acetylcholine receptor in rat cortex, assayed using [3H]CD as a radioligand. It is filed as tissue-based. Put shortly: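 Male Wistar rat cerebral cortex homogenate in 10 mM Na/K phosphate pH 7.4, diluted 1:300 (wet wt/v), ~0.75 mg protein per 2.0 mL. 1 nM radioligand (55.5 Ci/mmol), prepared fresh in buffer. Competitor 10^-12 to 10^-3 M. Nonspecific binding with 10 μM atropine. Rapid filtration on PEI-treated filters, scintillation counting. Apparent Ki by one-site competitive nonlinear regression.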

In test [3] the target is T2, Muscarinic acetylcholine receptor M2 (Rattus norvegicus) (UniProt P10980).
T2 sequence (whole entry): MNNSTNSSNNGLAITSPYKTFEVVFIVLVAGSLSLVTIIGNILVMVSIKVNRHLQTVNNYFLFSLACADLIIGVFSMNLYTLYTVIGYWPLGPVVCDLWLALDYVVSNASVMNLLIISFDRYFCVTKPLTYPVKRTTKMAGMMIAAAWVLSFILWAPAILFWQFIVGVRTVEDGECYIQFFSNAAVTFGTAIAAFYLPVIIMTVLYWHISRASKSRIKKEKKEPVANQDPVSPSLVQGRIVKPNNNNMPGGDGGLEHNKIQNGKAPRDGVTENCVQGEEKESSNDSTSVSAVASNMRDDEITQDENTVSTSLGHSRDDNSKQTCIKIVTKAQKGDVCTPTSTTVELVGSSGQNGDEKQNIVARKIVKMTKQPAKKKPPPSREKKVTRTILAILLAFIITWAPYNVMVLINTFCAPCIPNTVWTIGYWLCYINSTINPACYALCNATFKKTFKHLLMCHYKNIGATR
Description: Muscarinic 2 receptor agonistic activity was determined as the selectivity ratio of Ki against [3H]QNB+ Gpp(NH)p to that of [3H]QNB. It is filed as functional.

Test [4] addresses T1, Muscarinic acetylcholine receptor M1 (Rattus norvegicus). Description: Muscarinic 1 receptor agonistic activity as the selectivity ratio of Ki against [3H]-QNB+ Gpp(NH)p to that of [3H]PZ. It is filed as functional.
In test [5] the target is Muscarinic receptor M1 and M2 (Rattus norvegicus) (UniProt P08482+P10980). Description: The agonist ratio as the ratio of Ki against [3H]QNB to that of [3H]-CD. It is filed as functional.
Test [6] concerns the target Muscarinic acetylcholine receptor. The test is described as follows: Binding activity to muscarinic acetylcholine receptor in rat heart, assayed using [3H]-QNB as a radioligand. Put shortly:
(§1)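 Male Wistar rat heart ventricles flushed, minced, Polytron-homogenized in 10 mM Na/K phosphate pH 7.4, spun 48000 g 15 min 4 °C, resuspended, gauze-filtered, diluted 1:750, 0.15-0.2 mg protein/2.0 mL. 10 μM Gpp(NH)p added to homogenate for line 3. Competitor 10^-12 to 10^-3 M. 10 μM atropine nonspecific. Filtration, scintillation counting. Ki from one-site fit.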

The target is the same in test [7]. Description: (§2) Binding activity against Muscarinic acetylcholine receptor in rat cortex, using [3H]QNB as a radioligand. It is filed as tissue-based. Put shortly:
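Radioligand 250 pM (30.0 Ci/mmol). Competitor at final 10^-12 to 10^-3 M. 10 μM atropine defines nonspecific binding. Filtration on PEI-soaked GF/B filters, scintillation counting. Apparent Ki from one-site competitive nonlinear fit.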

For test [8] the target is unchanged. Description: Binding activity to muscarinic acetylcholine receptor in rat heart, assayed using [3H]QNB as a radioligand in the presence of Gpp(NH)p. An outline of the steps:
as §1

Test [9] has the same target. Description: Binding activity to the muscarinic acetylcholine receptor in rat cortex, assayed using [3H]PZ as a radioligand. It is filed as tissue-based. Put shortly: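 Rat (male Wistar, 200-250 g) cortex homogenized in ice-cold Na/K phosphate buffer pH 7.4, diluted 1:400, ~0.55 mg protein per 2.0 mL. 0.1 nM radioligand (84.1 Ci/mmol), made fresh just before use. Unlabeled competitor at final 10^-12 to 10^-3 M. 10 μM atropine for nonspecific. Filtered, counted by liquid scintillation. One-site competitive fit gives apparent Ki.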

Test [10] has the same target. Described as §2. It is filed as tissue-based. An outline of the steps:
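Competitor at final 10^-12 to 10^-3 M. 10 μM atropine defines nonspecific binding. Filtration on PEI-soaked GF/B filters, scintillation counting. Apparent Ki from one-site competitive nonlinear fit.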
This is another data set of the same source.

Broadly, the Ki is the dissociation constant of the complex between target and ligand, obtained from inhibition or displacement.

In the case of `O=CN1CCC[C@H]1C#CCN1CCCC1`, the Ratio in [1] worked out at 6.2; in [3], 10; in test [4], 62; in test [5] it was 1. In addition, the Ki worked out at 4.88 µM in test [2]; 7.62 µM in [6]; 4.59 µM in [7]; 77 µM in test [8]; 1.23 µM in test [9].
For the compound `CC(=O)N1CCC[C@H]1C#CCN(C)C`, the Ratio in [1] was 1.3; in test [3], 3.4; in test [4] it was 4.4; in test [5] it was 3.2. The Ki in [2] is 15.5 µM; in [6], 51.7 µM; in [7], 48.9 µM; in test [8] it was 175 µM; in [9] it was 40 µM.
Take `CC(=O)N1CCC[C@H]1C#CC[N+](C)(C)C`: the Ratio in test [1] turned out to be 1.2; in test [3] it was 2.9; in test [4], 3.4; in test [5] it was 5. Further, the Ki worked out at 4.15 µM in test [2]; 16.4 µM in test [6]; 20.9 µM in test [7]; 47.1 µM in test [8]; 13.9 µM in test [9].
On to `CN(C)CC#C[C@@H]1CCCN1.Cl.Cl`, for which the Ratio in [1] worked out at 1.5; in [3] it was 1; in [4], 1.4; in [5], 0.2. Further, the Ki was 37.35 µM in [2]; 20 µM in test [6]; 8.5 µM in test [7]; 19.1 µM in [8]; 13.2 µM in [9].
As for `CS(=O)(=O)N1CCC[C@H]1C#CCN1CCCC1.Cl`, the Ratio in [1] was determined as 1.5; in test [3], 1.6; in [4], 2.5; in test [5] it was 0.8. Besides, the Ki came to 3.02 µM in test [10]; 3.92 µM in [2]; 9.19 µM in [6]; 15.1 µM in test [8]; 6.05 µM in test [9].
Take `C(#C[C@@H]1CCCN1)CN1CCCC1.Cl.Cl`: the Ratio in [1] was 0.7; in test [3] it was 1.3; in test [4], 0.9; in test [5], 0.5. Also, the Ki is 5.67 µM in [2]; 1.55 µM in test [6]; 2.8 µM in test [7]; 2.08 µM in test [8]; 2.22 µM in [9].
Consider `CC(=O)N1CCC[C@H]1C#CCN1CCCC1.Cl`, for which the Ratio in test [1] stood at 7.5; in test [3], 1.5; in [4] it was 11; in [5] it was 1.9. Moreover, the Ki in [2] came out at 2.55 µM; in test [6], 15.5 µM; in test [7] it was 4.96 µM; in [8], 22.6 µM; in [9] it was 2.06 µM.
On to `CS(=O)(=O)N1CCC[C@@H]1C#CCN1CCCC1.Cl`, for which the Ratio in test [1] stood at 1.4; in test [3] it was 2.3; in test [4] it was 3.3; in [5], 1. The Ki in test [10] was determined as 1.92 µM; in test [2], 1.98 µM; in [6], 5.91 µM; in test [8], 13.4 µM; in test [9] it was 4.11 µM.
